Data from ChEMBL document CHEMBL5661984, “Allosteric ligands for the pharmacologically dark receptors GPR68 and GPR65” (Nature, 2015).
Calls of active or inactive are those of the source.

What was measured:
[1] = biological target: C-X-C chemokine receptor type 4 (Homo sapiens) (UniProt P61073); test: Agonist activity against CXCR4 receptor (unknown origin) transfected in human HEK293T cells at 10 uM incubated for 15 mins in presence of CXCL12 by luminescence counter analysis; format: functional, cell-based
Outline: (§1)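 HEK293-T cells transiently transfected with CXCR4 and the GloSensor cAMP reporter, plated in DMEM with 1% dialyzed FBS. Test compound at 10 μM in 20 mM HEPES/HBSS, pH 7.4, 15 min at room temperature. Agonist mode: luciferin (4 mM final) plus 200 nM isoproterenol added, 20 min. Antagonist mode: compound 10 min, then reference agonist at EC80 for 10 min, then luciferin/isoproterenol. Luminescence read. CXCL12 (1 or 3 μM) is the agonist control and AMD3100 (10 μM) the antagonist control. n=2.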

[2] = biological target: T1, G-protein coupled receptor 68 (Homo sapiens, UniProt Q15743); test: Positive allosteric modulator activity at human GPR68 expressed in yeast assessed as Gq-yeast growth stimulation at 10 uM by microplate reader analysis; details: filed as positive allosteric modulator
Outline: (§2)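 Gq-coupled yeast strain expressing receptor, in SD-His-Ura medium (pH 5.4) with 3-amino-1,2,4-triazole at a level giving moderate ligand-free growth (OD 0.2–0.6). Compound at 10 μM final, in triplicate. Starting OD600 0.02; growth 2–5 days at 30°C, read as OD600. Values are 100 × (well OD600 − plate median), given as % growth stimulation, mean ± SEM of three wells.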

[3] = biological target: C-X-C chemokine receptor type 4 (Homo sapiens) (UniProt P61073); test: Antagonist activity against CXCR4 receptor (unknown origin) transfected in human HEK293T cells at 10 uM incubated for 15 mins in presence of AMD3100 by luminescence counter analysis; format: functional, cell-based; outline: as §1
[4] = biological target: G-prodeshotein coupled receptor 4 (Homo sapiens) (UniProt P46093); test: Positive allosteric modulator activity at human GPR4 expressed in yeast assessed as Gq-yeast growth stimulation at 10 uM by microplate reader analysis; outline: as §2
[5] = biological target: T1, G-protein coupled receptor 68; test: Positive allosteric modulator activity at HA-tagged GPR68 expressed in human HEK293T cells assessed as activation of p42/p44 MAP kinase at pH 7.4 by immunoblotting analysis; format: cell-based; details: filed as positive allosteric modulator
Outline: (§3)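 HEK293 cells stably expressing N-terminal HA-tagged human GPR68 (vector-only line as control), selected with 250 μg/ml G418. Confluent cells were switched to Hams-F12 at pH 8.0 or 7.4 for 1 h, then given vehicle or 50 μM compound for 10 min. Lysate immunoblots were probed for HA, total VASP, p-p42/p44 and β-actin, read with infrared-fluorophore secondaries.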

[6] = biological target: T1, G-protein coupled receptor 68; test: Positive allosteric modulator activity at HA-tagged GPR68 expressed in human HEK293T cells assessed as activation of PKA at pH 7.4 by immunoblotting analysis; format: cell-based; details: filed as positive allosteric modulator; outline: as §3
[7] = biological target: T2, G-protein coupled receptor 65 (Homo sapiens, UniProt Q8IYL9); test: Positive allosteric modulator activity at human GPR65 expressed in yeast assessed as Gq-yeast growth stimulation at 10 uM by microplate reader analysis; outline: as §2
[8] = biological target: T1, G-protein coupled receptor 68; test: Binding affinity to GPR68 expressed in human HEK293T cells assessed as cAMP production in presence of H+ proton by Split-luciferase based luminescence counter analysis; format: cell-based; details: filed as positive allosteric modulator
Outline: (§4)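 Proton concentration-response of GPR68 (wild type or E160A/K/Q, R189L/M, H269F mutants) in transiently transfected HEK293-T cells. Read-out: GloSensor cAMP, with luciferin loading 90 min at 37°C at pH 8.4. Run with and without increasing modulator concentrations; 20 min at room temperature before luminescence. Proton KA fixed to the proton EC50 without modulator. KB, τA, α, β fitted globally with an operational allosteric model. n=4.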

[9] = biological target: T2, G-protein coupled receptor 65; test: Antagonist activity against GPR65 (unknown origin) transfected in human HEK293T cells incubated for 15 mins by luminescence counter analysis relative to control; format: functional, cell-based
Outline: (§5)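 GloSensor split-luciferase cAMP assay. HEK293-T cells transiently co-transfected with GPR65 (wild type or the D153A, R187L, F242A or Y272A mutant) and GloSensor 7A reporter. Cells plated in DMEM with 1% dialyzed FBS for at least 6 h, then loaded with luciferin (4 mM, in drug buffer pH 8.4) for 90 min at 37°C. Compounds added at set pH in HBSS with 10 mM HEPES/10 mM MES, with TAPS for higher pH. Luminescence read after about 20 min at room temperature. Data normalized to buffer basal and fitted to a 4-parameter logistic.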

HEK293T [10] = test: Antagonist activity against GPR65 R187L mutant (unknown origin) transfected in human HEK293T cells incubated for 15 mins by luminescence counter analysis; format: cell-based; details: filed as antagonist; outline: as §5
HEK293T [11] = test: Antagonist activity against GPR65 F242A mutant (unknown origin) transfected in human HEK293T cells incubated for 15 mins by luminescence counter analysis; format: cell-based; details: filed as antagonist; outline: as §5
HEK293T [12] = test: Antagonist activity against GPR65 Y272A mutant (unknown origin) transfected in human HEK293T cells incubated for 15 mins by luminescence counter analysis; format: cell-based; details: filed as antagonist; outline: as §5
[13] = Antagonist activity against GPR65 D153A mutant (unknown origin) transfected in human HEK293T cells incubated for 15 mins by luminescence counter analysis relative to control; details: HEK-293T, 0.25 h, condition central nervous system disease; outline: as §5
[14] = biological target: T2, G-protein coupled receptor 65; test: Agonist activity against GPR65 (unknown origin) transfected in human HEK293T cells on pH 6.80 to 7.40 at 30 uM incubated for 15 mins by luminescence counter analysis; format: functional, cell-based
[15] = biological target: T2, G-protein coupled receptor 65; test: Antagonist activity against GPR65 (unknown origin) transfected in human HEK293T cells incubated for 15 mins by luminescence counter analysis; format: functional, cell-based; outline: as §5
[16] = Antagonist activity against GPR65 D153A mutant (unknown origin) transfected in human HEK293T cells incubated for 15 mins by luminescence counter analysis; format: cell-based; details: HEK-293T, 0.25 h; outline: as §5
[17] = Positive allosteric modulator activity at GPR68 E160Q mutant transfected in human HEK293T cells assessed as proton-mediated calcium release at 10 uM incubated for 10 mins by Fluo-4 Direct calcium dye based FLIPR assay (reference value: 1.25 +/- 0.01 %); details: HEK-293T, condition central nervous system disease
[18] = Positive allosteric modulator activity at GPR68 E160K mutant transfected in human HEK293T cells assessed as proton-mediated calcium release at 10 uM incubated for 10 mins by Fluo-4 Direct calcium dye based FLIPR assay (reference value: 1.38 +/- 0.01 %); details: HEK-293T, condition central nervous system disease
[19] = Toxicity in C57BL/6 mouse assessed as decreased contextual memory retrieval; details: in vivo
Outline: (§6)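 Fear conditioning in wild-type and GPR68 KO C57BL/6J congenic mice. Training was 8 min: 3 pairings of a 30-s, 90 dB, 5 kHz tone with a 2-s, 0.6 mA foot shock. Context freezing scored at 24 h over 5 min; cue test at 48 h over 6 min. Freezing defined as no movement for 0.5 s. Compound 10 mg/kg in 10% Tween 80 or saline, 30 min before training. n=6–8 per group. Two-way ANOVA with Bonferroni post-hoc test.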

[20] = Toxicity in C57BL/6 mouse assessed as improvement in contextual memory at 10 to 30 mg/kg administered for 30 mins; format: organism-based; details: in vivo, 0.5 h, dose 10-30 mg/kg
[21] = biological target: T1, G-protein coupled receptor 68; test: Positive allosteric modulator activity at GPR68 expressed in human HEK293T cells assessed as cAMP production in presence of H+ proton by Split-luciferase based luminescence counter analysis (reference value: 6.53 to 6.72); format: functional, cell-based
[22] = biological target: T1, G-protein coupled receptor 68; test: Positive allosteric modulator activity at GPR68 expressed in human HEK293T cells assessed as cAMP production in presence of H+ proton by Split-luciferase based luminescence counter analysis (reference value: 26.4 to 43.8 %); format: functional, cell-based; details: filed as positive allosteric modulator; outline: as §4
Mus musculus [23] = organism: Mus musculus; test: Antipsychotic activity against GPR68 knockout C57BL/6 mouse assessed as cued memory retrieval by Morris water maze test; format: functional, organism-based
Mus musculus [24] = organism: Mus musculus; test: […] activity against GPR68 knockout C57BL/6 mouse assessed as contextual memory retrieval; format: functional, organism-based; outline: as §6
[25] = biological target: T1, G-protein coupled receptor 68; test: Positive allosteric modulator activity at GPR68 expressed in human HEK293T cells assessed as proton-mediated phosphatidylinositol hydrolysis on pH 8.4 at 10 uM incubated for 20 mins by TriLuxMicroBeta counter analysis; format: functional, cell-based
Outline: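 GPR68-transfected HEK293-T cells labeled overnight with 3H-inositol (1 μCi/well) in inositol-free DMEM with 5% dialyzed FBS. Treated for 20 min at pH 8.4 in HBSS with 10 mM HEPES, 10 mM MES and 20 mM LiCl, compound at 10 μM. Extracted with 50 mM ice-cold formic acid, 30 min at 4°C. Captured on YSi beads and counted (cpm/well). n=3. 4-parameter logistic fit.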

[26] = Positive allosteric modulator activity at GPR68 R189M mutant transfected in human HEK293T cells assessed as proton-mediated calcium release at 10 uM incubated for 10 mins by Fluo-4 Direct calcium dye based FLIPR assay (reference value: 1.43 +/- 0.01 %); details: HEK-293T, condition central nervous system disease
[27] = Toxicity in C57BL/6 mouse assessed as cued memory retrieval by Morris water maze test; details: in vivo
[28] = Positive allosteric modulator activity at GPR68 R189L mutant transfected in human HEK293T cells assessed as proton-mediated calcium release at 10 uM incubated for 10 mins by Fluo-4 Direct calcium dye based FLIPR assay (reference value: 6.85 +/- 0.02); format: cell-based; details: HEK-293T
[29] = Positive allosteric modulator activity at GPR68 R189L mutant transfected in human HEK293T cells assessed as proton-mediated calcium release at 10 uM incubated for 10 mins by Fluo-4 Direct calcium dye based FLIPR assay (reference value: 1.42 +/- 0.01 %); details: HEK-293T, condition central nervous system disease
[30] = Positive allosteric modulator activity at GPR68 H269F mutant transfected in human HEK293T cells assessed as proton-mediated calcium release at 10 uM incubated for 10 mins by Fluo-4 Direct calcium dye based FLIPR assay (reference value: 6.44 +/- 0.02); format: cell-based; details: HEK-293T
[31] = Positive allosteric modulator activity at GPR68 E160Q mutant transfected in human HEK293T cells assessed as proton-mediated calcium release at 10 uM incubated for 10 mins by Fluo-4 Direct calcium dye based FLIPR assay (reference value: 6.86 +/- 0.04); format: cell-based; details: HEK-293T
[32] = biological target: T1, G-protein coupled receptor 68; test: Positive allosteric modulator activity at GPR68 expressed in human HEK293T cells assessed as proton-mediated calcium release at 10 uM incubated for 10 mins by Fluo-4 Direct calcium dye based FLIPR assay (reference value: 1.30 %); format: functional, cell-based
[33] = Toxicity in C57BL/6 mouse assessed as improvement in learning and spatial memory at 10 mg/kg administered for 30 mins by hidden platform test; format: organism-based; details: in vivo, 0.5 h
[34] = Toxicity in C57BL/6 mouse assessed as improvement in learning and spatial memory at 30 mg/kg administered for 30 mins by hidden platform test; format: organism-based; details: in vivo, 0.5 h
[35] = Positive allosteric modulator activity at GPR68 H269F mutant transfected in human HEK293T cells assessed as proton-mediated calcium release at 10 uM incubated for 10 mins by Fluo-4 Direct calcium dye based FLIPR assay (reference value: 1.57 +/- 0.01 %); details: HEK-293T, condition central nervous system disease
[36] = Positive allosteric modulator activity at GPR68 R189M mutant transfected in human HEK293T cells assessed as proton-mediated calcium release at 10 uM incubated for 10 mins by Fluo-4 Direct calcium dye based FLIPR assay (reference value: 6.77 +/- 0.01); format: cell-based; details: HEK-293T
[37] = Toxicity in C57BL/6 mouse assessed as improvement in cue memory at 10 to 30 mg/kg administered for 30 mins by Morris water maze test; format: organism-based; details: in vivo, 0.5 h, dose 10-30 mg/kg
[38] = Positive allosteric modulator activity at GPR68 E160K mutant transfected in human HEK293T cells assessed as proton-mediated calcium release at 10 uM incubated for 10 mins by Fluo-4 Direct calcium dye based FLIPR assay (reference value: 6.79 +/- 0.02); format: cell-based; details: HEK-293T

T2 sequence (Q8IYL9 whole entry): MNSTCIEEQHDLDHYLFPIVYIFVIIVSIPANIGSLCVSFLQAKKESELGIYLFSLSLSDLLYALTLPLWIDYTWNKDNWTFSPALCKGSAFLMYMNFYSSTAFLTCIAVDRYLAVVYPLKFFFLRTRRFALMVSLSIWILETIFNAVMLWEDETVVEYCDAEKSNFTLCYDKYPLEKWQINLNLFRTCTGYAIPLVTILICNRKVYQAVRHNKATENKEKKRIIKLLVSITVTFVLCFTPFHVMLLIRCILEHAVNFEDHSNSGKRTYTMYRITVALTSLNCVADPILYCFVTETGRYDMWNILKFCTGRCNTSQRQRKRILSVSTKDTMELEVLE
C-X-C chemokine receptor type 4 (Homo sapiens), sequence (P61073 whole entry): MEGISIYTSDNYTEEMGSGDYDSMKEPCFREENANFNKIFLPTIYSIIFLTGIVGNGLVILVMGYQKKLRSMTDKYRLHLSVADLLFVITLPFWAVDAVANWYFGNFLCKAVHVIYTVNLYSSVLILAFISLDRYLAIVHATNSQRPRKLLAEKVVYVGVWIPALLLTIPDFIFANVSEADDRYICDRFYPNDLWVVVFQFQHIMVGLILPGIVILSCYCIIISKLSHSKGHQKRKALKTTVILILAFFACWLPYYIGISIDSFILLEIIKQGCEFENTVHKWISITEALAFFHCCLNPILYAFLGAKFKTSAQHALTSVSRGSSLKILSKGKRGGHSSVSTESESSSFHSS
T1 sequence (Q15743 whole entry): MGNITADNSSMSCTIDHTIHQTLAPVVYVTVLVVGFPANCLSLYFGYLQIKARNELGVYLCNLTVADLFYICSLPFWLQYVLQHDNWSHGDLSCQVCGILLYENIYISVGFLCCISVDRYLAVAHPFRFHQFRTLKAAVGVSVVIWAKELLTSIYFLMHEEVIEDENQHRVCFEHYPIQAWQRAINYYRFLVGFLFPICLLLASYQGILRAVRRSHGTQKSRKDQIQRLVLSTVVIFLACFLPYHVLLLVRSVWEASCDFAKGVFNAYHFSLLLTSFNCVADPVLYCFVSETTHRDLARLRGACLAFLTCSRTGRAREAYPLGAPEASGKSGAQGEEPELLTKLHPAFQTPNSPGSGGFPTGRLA
G-prodeshotein coupled receptor 4 (Homo sapiens), sequence (P46093 whole entry, looked up): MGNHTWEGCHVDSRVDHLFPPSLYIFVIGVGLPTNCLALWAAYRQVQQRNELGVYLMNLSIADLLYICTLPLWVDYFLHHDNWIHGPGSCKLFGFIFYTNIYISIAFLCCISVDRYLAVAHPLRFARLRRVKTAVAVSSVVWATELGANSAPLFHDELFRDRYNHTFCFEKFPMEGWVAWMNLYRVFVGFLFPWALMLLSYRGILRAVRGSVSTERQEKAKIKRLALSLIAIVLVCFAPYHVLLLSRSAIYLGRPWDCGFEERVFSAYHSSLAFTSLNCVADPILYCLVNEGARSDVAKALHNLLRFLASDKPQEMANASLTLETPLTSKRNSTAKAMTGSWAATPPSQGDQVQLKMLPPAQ

## O=C1Nc2ccc(Cl)cc2C(c2ccccc2Cl)=NC1O (stereo not given)
[1]
  Activity: inactive
[2]
  Activity: 2
[3]
  Activity: inactive
[4]
  Activity: inactive
[5]
  Activity: Active
[6]
  Activity: Active
[7]
  Activity: inactive
[8]
  pKb: 5.92

## COc1ccc(-c2csc(NC(=O)CSc3nc[nH]n3)n2)cc1OC
[9]
  Emax: 2.2%
HEK293T [10]
  Activity: Active
HEK293T [11]
  Activity: Active
HEK293T [12]
  Activity: Active
[13]
  Emax: 1.5%
[14]
  Activity: inactive
[15]
  EC50: 0.501 µM
[16]
  EC50: 6.31 µM

## Nc1nc(NCc2ccccc2)nc(-c2cccc(CO)c2)n1 [ZINC32547799]
[1]
  Activity: inactive
[17]
  Emax at 10 µM: 1.21%
[3]
  Activity: inactive
[18]
  Emax at 10 µM: 1.38%
[19]
  Activity: Non-Toxic
[20]
  Activity: Non-Toxic
[21]
  EC50: 0.158 µM
[22]
  Emax: 43.1%
Mus musculus [23]
  Activity: inactive
Mus musculus [24]
  Activity: inactive
[25]
  Activity: inactive
[26]
  Emax at 10 µM: 1.35%
[27]
  Activity: Non-Toxic
[28]
  EC50: 0.129 µM
[29]
  Emax at 10 µM: 1.36%
[30]
  EC50: 0.339 µM
[31]
  EC50: 0.234 µM
[32]
  Emax: 1.33%
[33]
  Activity: Non-Toxic
[34]
  Activity: Toxic
[35]
  Emax at 10 µM: 1.52%
[36]
  EC50: 0.186 µM
[37]
  Activity: Non-Toxic
[38]
  EC50: 0.158 µM
